Assays:
Jurkat [1] = assay: Cytotoxicity against human Jurkat cells assessed as cell viability at 1 uM after 24 hrs by MTT assay relative to control; type: functional; conditions: read-out: Activity
In short: (§1)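 Jurkat T-cell leukaemia line grown in RPMI 1640 with 10% FBS, 2 mM L-glutamine and gentamycin at 37 °C, 5% CO2, kept in log phase. Compounds were dissolved in DMSO and applied for 24 h. Cells were washed in HEPES-buffered medium (pH 7.4) and given MTT at 0.5 mg/mL for 45 min at 37 °C. Formazan was dissolved in DMSO and read at 570 nm. Viability is % of control, from three independent measurements.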

[2] = Cytotoxicity against HSF cells assessed as cell viability at 50 uM after 24 hrs by MTT assay relative to control; type: cell-based; conditions: human, read-out: Activity
In short: (§2)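 Normal human skin fibroblasts (HSF, primary line) were exposed to DMSO-dissolved compound for 24 h. Viability was read by MTT tetrazolium reduction and expressed against untreated control set at 100%.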

[3] = Cytotoxicity against HSF cells assessed as cell viability at 1 uM after 24 hrs by MTT assay relative to control; type: cell-based; conditions: human, read-out: Activity; in short: as §2
Jurkat [4] = assay: Cytotoxicity against human Jurkat cells assessed as cell viability at 100 uM after 24 hrs by MTT assay relative to control; type: functional; conditions: read-out: Activity; in short: as §1
Jurkat [5] = assay: Cytotoxicity against human Jurkat cells assessed as cell viability at 50 uM after 24 hrs by MTT assay relative to control; type: functional; conditions: read-out: Activity; in short: as §1
[6] = Cytotoxicity against HSF cells assessed as cell viability at 100 uM after 24 hrs by MTT assay relative to control; type: cell-based; conditions: human, read-out: Activity; in short: as §2
SiHa [7] = assay: Growth inhibition of human SiHa cells assessed as BrdU incorporation at 31.2 uM after 72 hrs by spectrophotometry; type: functional; conditions: read-out: GI
[8] = Growth inhibition of HSF cells assessed as BrdU incorporation at 155.9 uM after 72 hrs by spectrophotometry; type: cell-based; conditions: human, read-out: GI
[9] = Growth inhibition of HSF cells assessed as BrdU incorporation at 31.2 uM after 72 hrs by spectrophotometry; type: cell-based; conditions: human, read-out: GI
SiHa [10] = assay: Growth inhibition of human SiHa cells assessed as BrdU incorporation at 155.9 uM after 72 hrs by spectrophotometry; type: functional; conditions: read-out: GI
Vero [11] = assay: Growth inhibition of african green monkey Vero cells assessed as BrdU incorporation at 31.2 uM after 72 hrs by spectrophotometry; type: cell-based; conditions: chlorocebus sabaeus
[12] = Growth inhibition of human LS180 cells assessed as BrdU incorporation at 31.2 uM after 72 hrs by spectrophotometry; type: functional; conditions: LS180, 72 h, read-out: GI
T47D [13] = assay: Growth inhibition of human T47D cells assessed as BrdU incorporation at 155.9 uM after 72 hrs by spectrophotometry; type: functional; conditions: read-out: GI
[14] = Growth inhibition of human LS180 cells assessed as BrdU incorporation at 155.9 uM after 72 hrs by spectrophotometry; type: functional; conditions: LS180, 72 h, read-out: GI
[15] = Growth inhibition of african green monkey Vero cells assessed as BrdU incorporation at 155.9 uM after 72 hrs by spectrophotometry; type: cell-based; conditions: chlorocebus sabaeus, read-out: GI
T47D [16] = assay: Growth inhibition of human T47D cells assessed as BrdU incorporation at 31.2 uM after 72 hrs by spectrophotometry; type: functional; conditions: read-out: GI
SiHa [17] = assay: Growth inhibition of human SiHa cells assessed as BrdU incorporation at 34.9 uM after 72 hrs by spectrophotometry; type: functional; conditions: read-out: GI
In short: (§3)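 Cells were seeded at 10⁴ cells/mL and preincubated. Compounds were dissolved in DMSO and added at two fixed concentrations, then incubated for 72 h. End-point was BrdU labelling with ELISA detection, read spectrophotometrically. Result is % growth inhibition versus untreated controls. Triplicates.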

[18] = Growth inhibition of human LS180 cells assessed as BrdU incorporation at 34.9 uM after 72 hrs by spectrophotometry; type: functional; conditions: LS180, 72 h, read-out: GI; in short: as §3
T47D [19] = assay: Growth inhibition of human T47D cells assessed as BrdU incorporation at 34.9 uM after 72 hrs by spectrophotometry; type: functional; conditions: read-out: GI
In short: (§4)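 Each cell line was seeded at 10⁴ cells per mL and preincubated. Test agents were dissolved in DMSO, added at two examined concentrations (10 and 50 per mL by mass), and incubated for 72 h. The end-point was BrdU labeling and detection kit III read on an ELISA reader. Percent growth inhibition was calculated against untreated controls, in triplicate.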

T47D [20] = assay: Growth inhibition of human T47D cells assessed as BrdU incorporation at 174.6 uM after 72 hrs by spectrophotometry; type: functional; conditions: read-out: GI; in short: as §4
[21] = Growth inhibition of HSF cells assessed as BrdU incorporation at 174.6 uM after 72 hrs by spectrophotometry; type: cell-based; conditions: human; in short: as §3
Vero [22] = assay: Growth inhibition of african green monkey Vero cells assessed as BrdU incorporation at 34.9 uM after 72 hrs by spectrophotometry; type: cell-based; conditions: chlorocebus sabaeus; in short: as §3
[23] = Growth inhibition of human LS180 cells assessed as BrdU incorporation at 174.6 uM after 72 hrs by spectrophotometry; type: functional; conditions: LS180, 72 h, read-out: GI; in short: as §3
SiHa [24] = assay: Growth inhibition of human SiHa cells assessed as BrdU incorporation at 174.6 uM after 72 hrs by spectrophotometry; type: functional; conditions: read-out: GI; in short: as §3
[25] = Growth inhibition of HSF cells assessed as BrdU incorporation at 34.9 uM after 72 hrs by spectrophotometry; type: cell-based; conditions: human, read-out: GI; in short: as §3
[26] = Growth inhibition of african green monkey Vero cells assessed as BrdU incorporation at 174.6 uM after 72 hrs by spectrophotometry; type: cell-based; conditions: chlorocebus sabaeus, read-out: GI; in short: as §3

Row | SMILES | viability at 1 µM (Jurkat [1]) | viability at 24 h, 50 µM [2] | viability at 24 h, 1 µM [3] | viability at 100 µM (Jurkat [4]) | viability at 50 µM (Jurkat [5]) | viability at 24 h, 100 µM [6] | also measured
1 | CCOC(=O)c1nnc2n(c1=O)CCN2c1ccc(C)cc1 | 83% | 87% | 91% | 93% | 89% | 82% | 
2 | CCOC(=O)c1nnc2n(c1=O)CCN2c1cccc(Cl)c1 | 114% | 103% | 104% | 107% | 111% | 98% | inhibition of growth at 31.2 µM (SiHa [7]): 41%; inhibition at 72 h, 155.9 µM [8]: 17%; inhibition at 72 h, 31.2 µM [9]: 16%; inhibition of growth at 155.9 µM (SiHa [10]): 52%; growth inhibition (GI) (Vero [11]): 20%; inhibition of growth at 31.2 µM [12]: 30%; inhibition of growth at 155.9 µM (T47D [13]): 41%; inhibition of growth at 155.9 µM [14]: 35%; inhibition at 72 h, 155.9 µM [15]: 25%; inhibition of growth at 31.2 µM (T47D [16]): 26%
3 | CCOC(=O)c1nnc2n(c1=O)CCN2c1ccc(OC)cc1 | 118% | 100% | 104% | 110% | 110% | 97% | 
4 | Cc1ccc(N2CCn3c2nnc(C(=O)NN)c3=O)cc1 | 93% | 111% | 109% | 79% | 87% | 95% | inhibition of growth at 34.9 µM (SiHa [17]): 11%; inhibition of growth at 34.9 µM [18]: 0%; inhibition of growth at 34.9 µM (T47D [19]): 5%; inhibition of growth at 174.6 µM (T47D [20]): 8%; growth inhibition (GI) [21]: 0%; growth inhibition (GI) (Vero [22]): 2%; inhibition of growth at 174.6 µM [23]: 14%; inhibition of growth at 174.6 µM (SiHa [24]): 9%; inhibition at 72 h, 34.9 µM [25]: 0%; inhibition at 72 h, 174.6 µM [26]: 0%

— ChEMBL document CHEMBL1141657, “Synthesis, structure elucidation and identification of antitumoural properties of novel fused 1,2,4-triazine aryl derivatives” (Eur J Med Chem, 2008)
